Screening data deposited in PubChem by The Scripps Research Institute Molecular Screening Center.
A selection: hits, their analogues and other compounds. The true share with any hit is near 2.3%.
ADAM17 inh = inhibitors of human ADAM17. actives 0.83% (n = 370,000). P78536. recombinant ADAM17, EDANS/DABCYL FRET peptide cleavage. inhibition, % at 6.95 µM;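 active = inhibition above the mean of compounds lying between control limits plus 3 SD, set per campaign, cut at about 8.5% in these data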
PLC-gamma1 inh = inhibitors of human phospholipase C gamma1; P19174; purified PLC-gamma1, fluorogenic substrate, fluorescence; inhibition, % at 12.2 µM; actives 0.84% (n = 370,000); in the data active = inhibition above about 9.5%
ADAM10 inh = inhibitors of human ADAM10 | recombinant ADAM10, EDANS/DABCYL FRET peptide cleavage, 3 h | actives 0.62% (n = 370,000) | inhibition, % at 7 µM;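 active = inhibition above a per-campaign cutoff equal to the mean of compounds falling between control-based bounds plus 3 SD, cut at about 20% in these data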
Target sequence (O14672 214-748 limits assumed): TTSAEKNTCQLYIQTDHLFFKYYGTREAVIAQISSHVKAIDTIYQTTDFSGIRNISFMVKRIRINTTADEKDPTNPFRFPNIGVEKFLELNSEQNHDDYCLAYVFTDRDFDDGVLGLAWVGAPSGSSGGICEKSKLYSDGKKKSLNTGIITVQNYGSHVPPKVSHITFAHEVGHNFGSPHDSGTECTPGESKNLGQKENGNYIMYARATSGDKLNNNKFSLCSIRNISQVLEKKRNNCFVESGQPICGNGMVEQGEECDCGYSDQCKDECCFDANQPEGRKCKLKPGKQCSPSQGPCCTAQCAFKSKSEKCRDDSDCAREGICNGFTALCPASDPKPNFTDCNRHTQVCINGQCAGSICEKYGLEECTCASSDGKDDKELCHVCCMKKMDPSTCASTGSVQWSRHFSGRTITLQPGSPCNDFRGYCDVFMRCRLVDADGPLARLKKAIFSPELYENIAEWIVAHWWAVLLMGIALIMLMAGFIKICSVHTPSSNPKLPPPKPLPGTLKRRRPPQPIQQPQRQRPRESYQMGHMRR
TbMetRS inhib = blocks T. brucei methionyl-tRNA synthetase activity; actives 0.4% (n = 360,000); AID 624268; purified T. brucei MetRS, ATP depletion, Kinase-Glo luminescence; inhibition, % at 11.9 µM;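 active = inhibition above a per-plate cutoff of the control wells' mean inhibition plus 3 SD, cut at about 5.5% in these data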
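Assay system: T. brucei methionyl-tRNA synthetase, purified | Medium: HEPES buffer with MgCl2, KCl, DTT, spermine, BSA, pyrophosphatase | Compound: 11.9 µM single point | Incubation: 15 min enzyme-compound preincubation, 2 h reaction, 10 min detection, 25 °C | Measured by: Kinase-Glo luciferase luminescence reporting remaining unconsumed ATP | Measure: % inhibition normalized to control-well medians | Replication: Singlicate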
PLC-beta3 inh = inhibitors of human phospholipase C beta3; Q01970; Purified PLC-beta3, fluorogenic substrate, fluorescence; inhibition, % at 12.2 µM; actives 0.18% (n = 370,000); AID 720704
PLCgamma1 ctr = counter-screen for PLC-beta3 inhibitors: inhibitors of human PLC-gamma1; shares compounds with PLC-gamma1 inh; purified PLC-gamma1, fluorogenic substrate, fluorescence; inhibition, % at 12.3 µM; actives 3.1% (n = 3,300); in the data active = inhibition above about 9.5%
PLCbeta3 conf = confirmation of human PLC-beta3 inhibitors | purified PLC-beta3, fluorogenic substrate fluorescence | actives 1% (n = 3,300) | inhibition, % at 12.3 µM | shares compounds with PLC-gamma1 inh | AID 743261
Of the large screens only hits and unclear results are named; the others gave an inactive call (follow-up assays come after a bar, where shown). Cut-off read from the data, not from the text of the source, unless noted: active = inhibition above about 11%; inactive = the rest.

COC(=O)CSc1nnc2n(C3CCCCC3)c(=O)c3c4c(sc3n12)CCCC4	none
COc1ccc(NC(=O)CCN2CCCCC2)cc1	none
Cc1ccc(NC(=O)n2ncc3c(C)cccc32)c(C)c1	PLC-gamma1 inh 11 | PLCgamma1 ctr inactive | PLCbeta3 conf inactive
Cn1c(=O)[nH]c(=O)c2c1nc(N1CCCCCC1)n2CCOc1ccccc1	PLC-gamma1 inh 10.7 | PLCgamma1 ctr inactive | PLCbeta3 conf inactive
CSCCC(NC(=O)c1ccc(Cl)cc1Cl)C(=O)N1CCN(C(=O)c2ccccc2)CC1 (stereo unspecified)	PLC-gamma1 inh 11 | PLCgamma1 ctr inactive | PLCbeta3 conf inactive
OCC1OC(n2cnc3c(=S)nc[nH]c32)CC1O (stereo unspecified)	PLC-gamma1 inh 10 | PLCgamma1 ctr inactive | PLCbeta3 conf inactive
O=C(Nc1cccnc1)c1ccccc1Oc1ccccc1	PLC-beta3 inh 11 | PLCgamma1 ctr inactive | PLCbeta3 conf inactive
O=C(O)CCCN1C(=O)/C(=C/C=C/c2ccco2)SC1=S	PLC-gamma1 inh 23 | PLCgamma1 ctr 18 | PLCbeta3 conf inactive
Cn1c(=O)[nH]c(=O)c2c1nc(SCCN1CCOCC1)n2CCCc1ccccc1	PLC-beta3 inh 11.7 | PLCgamma1 ctr inactive | PLCbeta3 conf inactive
Cc1cccc(NC(=O)CC2SC(=NC3CCCCC3)NC2=O)c1 (stereo unspecified)	none
CC(=O)Nc1c(C)nn(-c2ccc(C)c(C)c2)c1C	PLC-gamma1 inh 9.6 | PLCgamma1 ctr inactive | PLCbeta3 conf inactive
COc1c(C(O)CC(C)C)ccc2c1C(=O)OCc1cc(C)cc(O)c1O2 (stereo unspecified)	none
CCCCOc1ccc(C(=O)NC2CCCCN(C(C)C)C2=O)cc1 (stereo unspecified)	none (no result: TbMetRS inhib)
CC(=O)/C(=N\Nc1ccc(C)cc1)Sc1nncn1C	none
CC(C)NC(=O)c1cc2cc([N+](=O)[O-])ccc2s1	PLC-gamma1 inh 14, PLC-beta3 inh 12 | PLCgamma1 ctr inactive | PLCbeta3 conf inactive
COc1ccc(OC)c(NC(=O)COc2coc(CN3CCCc4ccccc43)cc2=O)c1	PLC-gamma1 inh 17 | PLCgamma1 ctr inactive | PLCbeta3 conf inactive
CCc1cccc(C)c1NC(=O)COC(=O)CNS(=O)(=O)/C=C/c1ccccc1	none
COc1ccc(OC)c(NC(=O)CCN2C(=O)c3cccc([N+](=O)[O-])c3C2=O)c1	none
O=C(O)CC(C(=O)O)N1C(=O)/C(=C/C=C/c2ccco2)SC1=S (stereo unspecified)	PLC-gamma1 inh 59 | PLCgamma1 ctr 52 | PLCbeta3 conf inactive
COc1ccc(S(=O)(=O)NCCCN2CCOCC2)cc1F	PLC-gamma1 inh 9.5 | PLCgamma1 ctr inactive | PLCbeta3 conf inactive
O=C(O)c1ccc(OCc2occc2C(=O)O)cc1	PLC-gamma1 inh 13 | PLCgamma1 ctr inactive | PLCbeta3 conf inactive
CCCCCC(=O)N1CC2(CC(c3cccc(NC(=O)COc4ccc(Cl)cc4)c3)=NO2)C[C@@H]1C(N)=O (stereo partly specified)	none
COc1ccc(CNC(=O)C(C)Cc2ccccc2)cc1O (stereo unspecified)	PLC-gamma1 inh 11.7 | PLCgamma1 ctr inactive | PLCbeta3 conf inactive
CCn1c(CNc2ccc(C)cc2)nnc1SCC(N)=O	PLC-gamma1 inh 9.7 | PLCgamma1 ctr inactive | PLCbeta3 conf inactive
COc1cccc(NC(=O)N(Cc2cc3cc(C)cc(C)c3[nH]c2=O)CC2COCCO2)c1 (stereo unspecified)	PLC-gamma1 inh 11 | PLCgamma1 ctr inactive | PLCbeta3 conf inactive
COc1cc(-c2ccc3oc(-c4ccsc4)cc(=O)c3c2)cc(OC)c1OC	none
CCOc1cc(CNCCc2ccccc2)ccc1OCC(=O)NC(C)(C)C	PLC-gamma1 inh 9.9 | PLCgamma1 ctr inactive | PLCbeta3 conf inactive
Cc1onc(-c2c(Cl)cccc2Cl)c1NC(=O)NN(C)C	none
O=C1COc2ccc(C(=O)COC(=O)CCCOc3ccccc3)cc2N1	PLC-beta3 inh 11 | PLCgamma1 ctr inactive | PLCbeta3 conf inactive
Nc1ccc(C(=O)CC(=O)Nc2ccc(Cl)cc2)cc1	none
CC(=O)N1CCN(C2c3cccc4cccc(c34)C2NS(=O)(=O)c2ccccc2)CC1 (stereo unspecified)	none
O=P(Cc1cccc[n+]1[O-])(c1ccccc1)c1ccccc1	none
O=[N+]([O-])c1ccc(N2CCN(Cc3ccc([N+](=O)[O-])o3)CC2)cc1	PLC-gamma1 inh 9.8 | PLCgamma1 ctr inactive | PLCbeta3 conf inactive
Cc1ccc2nsnc2c1S(=O)(=O)N1CCN(CCc2ccccc2)CC1	PLC-gamma1 inh 14 | PLCgamma1 ctr inactive | PLCbeta3 conf inactive
NC(=O)C1(N2CCCCC2)CCN(Cc2ccccc2Cl)CC1	PLC-beta3 inh 11 | PLCgamma1 ctr inactive | PLCbeta3 conf inactive
CCOc1cc(C(=O)N2CCC(CC3CC(c4ccc(Cl)cc4)=NO3)(C(=O)NCC3CCCCC3)CC2)cc(OCC)c1OCC (stereo unspecified)	PLC-beta3 inh 11 | PLCgamma1 ctr inactive | PLCbeta3 conf inactive
COc1ccc(Oc2cn[nH]c2-c2ccc(O)cc2O)cc1	none
Cc1ccc(Cl)c(OCC(=O)NC2CCN(Cc3ccccc3)CC2)c1	none
COc1cc(Cl)c(C)cc1NC(=O)CN(C)Cc1cccc(OC)c1OC	PLC-gamma1 inh 10 | PLCgamma1 ctr inactive | PLCbeta3 conf inactive
Cc1ccc(S(=O)(=O)n2ccc(-c3c(-c4ccc(Cl)cc4)noc3C)n2)cc1	none (no result: TbMetRS inhib)
Cc1noc(C)c1COc1cccc(C(=O)OC(C)C#N)c1 (stereo unspecified)	none
COc1ccc(NC(=O)CCC(=O)Nc2nnc(C(C)C)s2)cc1Cl	none
COC(=O)CC/C(O)=C1\C(=O)CC(C)(C)CC1=NCCc1nc2ccccc2[nH]1	none
O=C(O)CCC(=O)OCC1CCCCC1	PLC-gamma1 inh 9.8 | PLCgamma1 ctr inactive | PLCbeta3 conf inactive
CCN(CC)C(=O)c1cc2c(=O)oc3ccccc3c2s1	PLC-gamma1 inh 10.6 | PLCgamma1 ctr inactive | PLCbeta3 conf inactive
CCCS(=O)(=O)NC(=O)C1(C)CCN(C(=O)c2cc(C)nn2C(C)(C)C)C1 (stereo unspecified)	PLC-gamma1 inh 9.8 | PLCgamma1 ctr inactive | PLCbeta3 conf inactive
CC(C)(C)OC(=O)C[C@H]1C/C=C\C[C@H](CC(=O)NCCO)C(=O)N[C@@H](Cc2ccccc2)COC1=O	none
